Article PMC5269458 (Metallomics : integrated biometal science, 2017)
Values after ≈ are worked out from the molar mass of the structure shown. Where two headings read alike, the source gives them in different places. Marks after values point to notes of the source that are not given here.

Tests used:
[1] = system: wild-type C. neoformans H99; assay: Growth inhibition; assay type: cell-based, Cryptococcus neoformans; settings: for Minimum inhibitory concentration (MIC) / MIC: 30 °C; for effect of supplemental Cu on the growth inhibition by the compound: 1 mM Cu, high compound concentration (100 μM; CQ 50 μM); for MIC: Cryptococcus neoformans, read-out: Minimum inhibitory concentration (MIC), supplemental [Cu] 1 mM (CuSO4); for effect of added Ag(I) on MIC: 10 μM supplemental Ag(I); for effect of added Cu(II) on MIC: 10 μM supplemental Cu(II); for effect of added Fe(III) on MIC: 10 μM supplemental Fe(III); for effect of added Zn(II) on MIC: 10 μM supplemental Zn(II); for growth compared to no treatment at 48 h: 100 μM compound, no supplemental Cu
[2] = system: ctr1Δctr4Δ mutant strain of C. neoformans; assay: Growth recovery of Cu-import deficient mutant in YPEG medium; assay type: cell-based, Cryptococcus neoformans; settings: YPEG medium without supplemental Cu, micromolar compound, 48 h
Conditional Cu [3] = assay type: binding
[4] = Calcein competition assay for Cu; assay type: binding; settings: 100 μM compound; HEPES pH 7.4 and SC medium pH 4.5
[5] = pH 7.4; ref Smith, R. M.; Martell, A. E.; Motekaitis, R. J, 2007; cited from earlier work
WT C. neoformans [6] = settings: with 10 μM Cu; cited from earlier work
[7] = system: ctr1Δctr4Δ mutant strain of C. neoformans; settings: YPEG medium; cited from earlier work
Conditional Cu [8] = assay type: binding; settings: for competition for Cu(I) with BCA or ferrozine: pH 7.4, anaerobic
[9] = system: C. neoformans wild type, H99 cells; assay type: cell-based, Cryptococcus neoformans; settings: SC medium; for cellular metal content compared to the other conditions: 10 μM ligand
WT C. neoformans [10] = assay: Fungicidal assay; assay type: cell-based, Cryptococcus neoformans; settings: 24 h in liquid culture, PyS 3 μM
Stoichiometry with Cu [11] = assay type: binding; settings: 5% DMSO in universal buffer, pH 7.4
Summary of the method: (§1)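 Ligand–Cu mixtures were made in 5% DMSO in Britton–Robinson universal buffer, pH 7.4. Total metal plus ligand concentration was held constant while the Cu mole fraction was varied from 0.1 to 1.0, and samples were read by UV-vis. Ligand stocks were 100 mM in DMSO. For Cu(I), the buffer (0.04 M […], H3PO4, CH3CO2H) was deoxygenated, samples were prepared and measured anaerobically in a glove box, and stock concentration was set by BCA titration at 562 nm.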

Stoichiometry with Cu [12] = assay type: binding; settings: 5% DMSO in universal buffer, pH 7.4, anaerobic
Summary of the method: as §1

[13] = cited from earlier work
[14] = no supplemental Cu ([Cu] 0 mM), SC medium, 48 h
[15] = supplemental [Cu] 1 mM (CuSO4), SC medium, 48 h
[16] = conditional, universal buffer pH 7.4, competition with PAR
[17] = negative log of free [Cu] at pH 7.4, total ligand 10 μM, total Cu 1 μM
[18] = 10 μM ligand co-incubated with 10 μM CuSO4, 1 h
[19] = with 10 μM CuSO4, ThM above 6 μM
[20] = supplemental [Cu] 0.01 mM (CuSO4), SC medium, 48 h
[21] = conditional, universal buffer pH 7.4, competition with BCA

SMILES: Cc1cc(-c2ccc(S(=O)(=O)O)cc2)c2ccc3c(-c4ccc(S(=O)(=O)O)cc4)cc(C)nc3c2n1 [BCS, bathocuproine disulfonic acid]
- Minimum inhibitory concentration (MIC) [1, 14]: higher than 100 μM

SMILES: Oc1c(I)cc(Cl)c2cccnc12 [CQ, clioquinol]
- effect of supplemental Cu on the growth inhibition by the compound [1]: completely abrogated
- MIC ([1]; 48 h, SC medium, 48 h): > 50 µM
- restoration of growth of ctr1Δctr4Δ mutant [2]: unable to restore growth

SMILES: Oc1cccc2cccnc12 [Compound 8HQ, 8-hydroxyquinoline]
- effect of added Ag(I) on MIC ([1]; 48 h): no effect
- effect of added Cu(II) on MIC ([1]; 48 h): significant decrease
- effect of added Fe(III) on MIC ([1]; 48 h): did not significantly affect
- effect of added Zn(II) on MIC ([1]; 48 h): did not significantly affect
- MIC ([1]; 48 h, SC medium, 48 h): 6 µM (≈ 0.871 µg/mL)
- Minimum inhibitory concentration (MIC) [1, 14]: >100 µM
- pCu(II) (Conditional Cu [3]; pH 7.4): 18.7
- competition with calcein for Cu(II) [4]: largest pH dependence
- Cu(II) log KML2 [5]: 22.9 ± 0.1 ^a
- fungicidal activity (viable fungi) (WT C. neoformans [6]): absence of detectable viable fungi
- restoration of growth of ctr1Δctr4Δ mutant [7]: recover growth

SMILES: CCN(CC)C(=S)SSC(=S)N(CC)CC [DSF, disulfiram]
- MIC ([1]; 48 h, SC medium, 48 h): 6 µM (≈ 1.78 µg/mL)
- restoration of growth of ctr1Δctr4Δ mutant [2]: restored to near wild type levels

SMILES: Cc1c(O)c(=O)ccn1C [Dfp, deferiprone]
- Minimum inhibitory concentration (MIC) [1, 15]: >100 µM
- restoration of growth of ctr1Δctr4Δ mutant [2]: unable to restore growth
- Cu(II) log KML2 (Conditional Cu [3]; [16]): 15.3 ± 0.3
- pCu(II) (Conditional Cu [3]; [17]): 11.1
- competition for Cu(I) with BCA or ferrozine (Conditional Cu [8]): did not compete
- cell-associated Cu, Fe and Zn content [9, 18]: did not dramatically alter cellular metal content
- cellular metal content compared to the other conditions ([9]; 1 h): decreased cellular metal content

SMILES: O=C(O)CN(CCN(CC(=O)O)CC(=O)O)CC(=O)O [EDTA, ethylenediamine tetraacetic acid]
- growth compared to no treatment at 48 h ([1]; SC medium): decrease in growth
- effect of supplemental Cu on the growth inhibition by the compound [1]: reversed

SMILES: Cc1occc(=O)c1O [Mal, maltol]
- restoration of growth of ctr1Δctr4Δ mutant [2]: unable to restore growth
- Cu(II) log KML2 (Conditional Cu [3]; [16]): 12.2 ± 0.3
- pCu(II) (Conditional Cu [3]; [17]): 8.0
- competition for Cu(I) with BCA or ferrozine (Conditional Cu [8]): did not compete
- cell-associated Cu, Fe and Zn content [9, 18]: did not dramatically alter cellular metal content

SMILES: [O-][n+]1ccccc1S [PyS, pyrithione]
- effect of added Ag(I) on MIC ([1]; 48 h): significantly lowered
- effect of added Cu(II) on MIC ([1]; 48 h): significant decrease
- effect of added Fe(III) on MIC ([1]; 48 h): did not significantly affect
- effect of added Zn(II) on MIC ([1]; 48 h): did not significantly affect
- MIC ([1]; 48 h, SC medium, 48 h): 6 µM (≈ 0.763 µg/mL)
- fungicidal or fungistatic activity (CFU) (WT C. neoformans [10]; [19]): fungicidal
- fungicidal or fungistatic activity (CFU) (WT C. neoformans [10]; without Cu, ThM 100 μM): fungicidal
- restoration of growth of ctr1Δctr4Δ mutant [2]: restored to near wild type levels
- Cu(II) log KML2 (Conditional Cu [3]; pH 7.4): ≥20 ^b
- pCu(II) (Conditional Cu [3]; pH 7.4): ≥15
- Cu(I) log KML2 (Conditional Cu [8]; pH 7.4): 17.1 ± 0.2
- pCu(I) (Conditional Cu [8]; pH 7.4): 12.9
- competition with calcein for Cu(II) [4]: able to compete effectively for Cu(II) at both pH values
- cell-associated Cu, Fe and Zn content ([9]; 10 μM ligand alone, 1 h): Metal accumulation did not occur
- cell-associated Cu, Fe and Zn content [9, 18]: hyper accumulation of Cu, Zn, and Fe
- stoichiometry with Cu(II) (Stoichiometry with Cu [11]): 2L:1Cu(II)
- stoichiometry with Cu(I) (Stoichiometry with Cu [12]): Bis complexes

SMILES: O=C(N/N=C/c1ccccc1O)c1ccncc1 [SIH, salicylaldehyde isonicotinoyl hydrazine]
- Minimum inhibitory concentration (MIC) [1, 14]: higher than 100 μM
- growth with compound in combination with Cu ([1]; with 1 mM Cu, SC medium, 48 h): inhibited growth slightly

SMILES: [SH-].[SH-].[S]=[Mo]=[S] [TTM, tetrathiomolybdate]
- growth compared to no treatment at 48 h ([1]; SC medium): decrease in growth
- effect of supplemental Cu on the growth inhibition by the compound [1]: reversed
- Minimum inhibitory concentration (MIC) [1, 14]: higher than 100 μM

SMILES: Cc1c(O)c(=S)ccn1C [ThDfp]
- growth compared to no treatment at 48 h ([1]; SC medium): decrease in growth
- effect of supplemental Cu on the growth inhibition by the compound [1]: reversed
- Minimum inhibitory concentration (MIC) [1, 14]: >100 µM
- Minimum inhibitory concentration (MIC) [1, 20]: >100 µM
- Minimum inhibitory concentration (MIC) [1, 15]: >100 µM
- restoration of growth of ctr1Δctr4Δ mutant [2]: unable to restore growth
- Cu(II) log KML2 (Conditional Cu [3]; [16]): ≥20 ^b
- pCu(II) (Conditional Cu [3]; [17]): ≥15
- Cu(I) log KML2 (Conditional Cu [8]; [21]): 16.4 ± 0.2
- pCu(I) (Conditional Cu [8]; [17]): 12.2
- competition with calcein for Cu(II) [4]: able to compete effectively for Cu(II) at both pH values
- cell-associated Cu, Fe and Zn content [9, 18]: did not dramatically alter cellular metal content
- cellular metal content compared to the other conditions ([9]; 1 h): decreased cellular metal content
- stoichiometry with Cu(II) (Stoichiometry with Cu [11]): 2L:1Cu(II)
- stoichiometry with Cu(I) (Stoichiometry with Cu [12]): Bis complexes

SMILES: Cc1occc(=S)c1O [ThM, thiomaltol]
- effect of added Ag(I) on MIC ([1]; 48 h): no effect
- effect of added Cu(II) on MIC ([1]; 48 h): significant decrease
- effect of added Fe(III) on MIC ([1]; 48 h): did not significantly affect
- effect of added Zn(II) on MIC ([1]; 48 h): did not significantly affect
- Minimum inhibitory concentration (MIC) [1, 14]: >100 µM
- MIC in the presence of added Cu ([1]; range over low (10 μM) and high (1 mM) supplemental Cu, SC medium, 48 h): 6 to 25 µM
- Minimum inhibitory concentration (MIC) [1, 20]: 6 µM (≈ 0.853 µg/mL)
- Minimum inhibitory concentration (MIC) [1, 15]: 25 µM (≈ 3.55 µg/mL)
- fungicidal or fungistatic activity (CFU) (WT C. neoformans [10]; [19]): fungicidal
- fungicidal or fungistatic activity (CFU) (WT C. neoformans [10]; without Cu, ThM 100 μM): fungistatic
- restoration of growth of ctr1Δctr4Δ mutant [2]: restored to near wild type levels
- Cu(II) log KML2 (Conditional Cu [3]; [16]): ≥20 ^b
- pCu(II) (Conditional Cu [3]; [17]): ≥15
- Cu(I) log KML2 (Conditional Cu [8]; [21]): 16.4 ± 0.1
- pCu(I) (Conditional Cu [8]; [17]): 12.2
- competition with calcein for Cu(II) [4]: able to compete effectively for Cu(II) at both pH values
- cell-associated Cu, Fe and Zn content ([9]; 10 μM ligand alone, 1 h): Metal accumulation did not occur
- cell-associated Cu, Fe and Zn content [9, 18]: hyper accumulation of Cu, Zn, and Fe
- stoichiometry with Cu(I) (Stoichiometry with Cu [12]): Bis complexes

SMILES: O=C(O)c1cc(-c2cc(C(=O)O)c3ccccc3n2)nc2ccccc12.O=C(O)c1cc(-c2cc(C(=O)O)c3ccccc3n2)nc2ccccc12.[Cu+] [[Cu^I(BCA)2]^3−]
- Log K ([13]; constant in fitting model, universal buffer pH 7.4 with 5% DMSO): 17.7[45]

SMILES: O=C(O)c1ccc(-n2nc(-c3ccccc3O)nc2-c2ccccc2O)cc1 [deferasirox]
- growth compared to no treatment at 48 h ([1]; SC medium): decrease in growth
- effect of supplemental Cu on the growth inhibition by the compound [1]: reversed

SMILES: O=S(=O)([O-])c1ccc(-c2nnc(-c3ccccn3)nc2-c2ccc(S(=O)(=O)[O-])cc2)cc1.[Na+].[Na+] [ferrozine]
- log KFz2Cu ([13]; Cu(I) complex): 15.1
